# Data reported in paper PMC2746395 (Journal of medicinal chemistry, 2009).
# Entries after “also recorded” stand apart in the source; their conditions may differ.
# Legend:
# human SERT (hSERT) = human SERT (hSERT) (Homo sapiens, UniProt P31645); test: In vitro competition binding vs [3H]citalopram in transfected HEK-293 cells; settings: Ki ratio relative to 1
# human NET (hNET) = human NET (hNET) (Homo sapiens, UniProt P23975); test: In vitro competition binding vs [3H]nisoxetine in transfected HEK-293 cells
# Sequence of human NET (hNET) (P23975 whole entry): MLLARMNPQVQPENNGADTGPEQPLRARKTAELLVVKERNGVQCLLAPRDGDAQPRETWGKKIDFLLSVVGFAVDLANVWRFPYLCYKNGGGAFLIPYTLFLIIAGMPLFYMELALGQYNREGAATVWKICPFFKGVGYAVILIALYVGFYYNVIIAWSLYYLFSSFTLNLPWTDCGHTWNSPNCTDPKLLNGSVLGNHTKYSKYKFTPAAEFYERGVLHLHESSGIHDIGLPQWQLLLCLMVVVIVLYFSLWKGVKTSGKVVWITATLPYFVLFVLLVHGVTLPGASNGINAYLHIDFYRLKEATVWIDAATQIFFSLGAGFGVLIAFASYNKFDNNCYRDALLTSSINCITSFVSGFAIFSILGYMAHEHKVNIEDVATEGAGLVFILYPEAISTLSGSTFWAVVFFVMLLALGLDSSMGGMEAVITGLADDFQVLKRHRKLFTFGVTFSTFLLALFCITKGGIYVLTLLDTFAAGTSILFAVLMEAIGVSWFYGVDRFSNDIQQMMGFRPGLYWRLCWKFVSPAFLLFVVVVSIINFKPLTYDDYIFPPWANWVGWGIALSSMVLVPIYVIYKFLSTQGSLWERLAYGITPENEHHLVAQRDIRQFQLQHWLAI
# [1] = Lipophilicity measurement; format: physicochemical; settings: relative to 1
# Procedure, shortened: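 Radiolabeled test compound (~5–10 µCi) was added to 2 mL 1-octanol plus 2 mL 0.02 M sodium phosphate buffer (pH 7.4), vortexed 10 min at room temperature, then centrifuged 5 min. A 0.5 mL sample of each layer was gamma-counted and decay corrected. log P7.4 = log(octanol counts/buffer counts) per replicate; three replicates averaged.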
# NET [2] = molecular target: T1, NET (Macaca mulatta, UniProt Q9MYW8); test: MicroPET imaging in anesthetized rhesus monkeys; format: in vivo, rhesus monkey; settings: for Peak ratio of uptake cerebellum to caudate / Peak ratio of uptake midbrain to caudate / Peak ratio of uptake thalamus to caudate: time not stated; for time of peak uptake in all regions of interest: followed by fast washout
# T1 sequence (Q9MYW8 1-617): as the sequence (P23975 whole entry) above, with N15S, T19A, I246V, V410I, V427I, S452G, I606V counted along it
# NET [3] = molecular target: T1, NET; test: PET imaging in awake rhesus monkeys; format: in vivo, rhesus monkey; settings: for effect of isoflurane anesthesia / awake state on binding kinetics: awake vs anesthetized monkeys
# NET [4] = settings: rats, 60 min post injection; cited from earlier work
# NET [5] = settings: cited from earlier work
# NET [6] = settings: cynomolgus monkeys and human; cited from earlier work
# [7] = after injection, baseline, anesthetized
# [8] = postinjection, baseline, anesthetized
# Sequence of human SERT (hSERT) (P31645 whole entry): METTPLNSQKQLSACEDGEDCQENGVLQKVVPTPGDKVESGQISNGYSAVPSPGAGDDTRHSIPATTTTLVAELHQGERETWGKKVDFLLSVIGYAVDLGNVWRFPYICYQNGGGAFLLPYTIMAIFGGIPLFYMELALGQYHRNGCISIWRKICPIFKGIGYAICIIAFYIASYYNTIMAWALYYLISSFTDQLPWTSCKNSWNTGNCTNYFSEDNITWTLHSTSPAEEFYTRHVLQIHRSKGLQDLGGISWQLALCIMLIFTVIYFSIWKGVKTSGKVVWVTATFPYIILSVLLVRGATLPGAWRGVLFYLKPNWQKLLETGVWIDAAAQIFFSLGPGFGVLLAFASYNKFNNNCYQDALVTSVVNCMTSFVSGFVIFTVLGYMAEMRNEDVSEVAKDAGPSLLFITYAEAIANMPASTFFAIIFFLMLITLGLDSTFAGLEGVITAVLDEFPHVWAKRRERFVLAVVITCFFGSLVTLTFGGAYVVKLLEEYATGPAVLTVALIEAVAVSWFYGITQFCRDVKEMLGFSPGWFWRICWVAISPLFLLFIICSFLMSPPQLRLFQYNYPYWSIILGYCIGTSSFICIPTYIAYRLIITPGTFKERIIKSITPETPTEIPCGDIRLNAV
compound,measurement,setting,value
"Cc1ccccc1S[C@@H](c1ccccc1)[C@@H]1CNCCO1 [compound 4, (2S,3S)-2-[α-(2-Methylphenylthio)phenylmethyl]morpholine]",times more potent than 1 for the SERT,human SERT (hSERT),6.5 times
same,times more potent than 1 for the NET,human NET (hNET); Ki ratio relative to 1,3.4 times
same,increase of log P7.4 on substitution of oxygen by sulfur,[1],0.43
[11CH3]c1ccccc1S[C@@H](c1ccccc1)[C@@H]1CNCCO1 [[^11C]4],displacement of radioactivity in the caudate in chase study with SERT ligand,"NET [2]; (R,S)-citalopram HBr 1.5 mg/kg 40 min after injection",no displacement
same,time of peak uptake of radioactivity in thalamus and midbrain,NET [2]; [7],27.5 to 45 min
same,"washout T1/2, thalamus and midbrain","NET [2]; baseline, anesthetized",~ 160 min
same,effect of isoflurane anesthesia / awake state on binding kinetics,NET [3],markedly decreased; also recorded: greatly decreased
[18F]CCOc1ccccc1OC(c1ccccc1)C1CNCCO1 (centres unmarked) [[^18F]2],Peak ratio of uptake cerebellum to caudate,"NET [2]; baseline, anesthetized",1.05
same,Peak ratio of uptake midbrain to caudate,"NET [2]; baseline, anesthetized",1.13
same,Peak ratio of uptake thalamus to caudate,"NET [2]; baseline, anesthetized",1.13
same,time of peak uptake in all regions of interest,"NET [2]; baseline, anesthetized",15 min
[18F]CCCOc1ccccc1OC(c1ccccc1)C1CNCCO1 (centres unmarked) [[^18F]3],Peak ratio of uptake cerebellum to caudate,"NET [2]; baseline, anesthetized",0.95
same,Peak ratio of uptake midbrain to caudate,"NET [2]; baseline, anesthetized",1.18
same,Peak ratio of uptake thalamus to caudate,"NET [2]; baseline, anesthetized",1.18
same,time of peak uptake in all regions of interest,"NET [2]; baseline, anesthetized",15 min
"[11CH3]Oc1ccccc1O[C@@H](c1ccccc1)[C@@H]1CNCCO1 [(S,S)-[^11C]MeNER]",hypothalamus-to-striatum uptake ratio,NET [4],2.5
same,ratios of uptake in NET-rich brain regions to striatum,NET [5]; 90 min postinjection,1.4–1.6
same,thalamus-to-striatum uptake ratios,NET [5]; cynomolgus monkeys and baboons,1.4–1.6
"[2H]C([2H])([18F])Oc1ccccc1O[C@@H](c1ccccc1)[C@H]1CNCCO1 [(S,S)-[^18F]FMeNER-D2]",thalamus-to-striatum binding ratio,NET [6],~ 1.5
"COc1ccccc1O[C@@H](c1ccccc1)[C@@H]1CNCCO1 [(S,S)-MeNER, reference compound]",NET selectivity DAT/NET,human NET (hNET); ratio of Ki values,>2000
[11CH3]c1ccccc1O[C@@H](c1ccccc1)[C@@H]1CNCCO1 [[^11C]1],highest ratios of uptake in NET-rich regions to that in caudate,"NET [2]; 45 min, anesthetized",1.30–1.45
same,Ratio of uptake pons to caudate (peak),"NET [2]; 45 min, baseline, anesthetized",1.40
same,time of peak uptake of radioactivity in thalamus and pons,NET [2]; [7],15.5 to 27.5 min
same,time to specific binding peak equilibrium (quasi-equilibrium),"NET [2]; after injection, both anesthetized and awake states",less than 1 h
same,"half-time for clearance from peak uptake (T1/2), thalamus and pons","NET [2]; baseline, anesthetized",~ 105 min
same,time of peak uptake in caudate,NET [2]; [8],18 to 35 min
same,time of peak uptake in midbrain and cerebellum,NET [2]; [8],9.5 to 18.5 min
same,effect of isoflurane anesthesia / awake state on binding kinetics,NET [3],not significantly altered
same,time of peak uptake,NET [3]; both awake and anesthetized monkey studies,17.5 to 35 min
